{
  "source": "paper PMC8717467",
  "about": "(Chemical biology & drug design, 2020)",
  "key": {"[1]": {"test_system": "lymph node cells from type II collagen-immunized HLA-DQ8 mice", "conditions": "ref A. Gokhale et al., 2013; A. S. Gokhale et al., 2015; cited from earlier work"}, "[2]": {"test_system": "adhesion between CD2 protein-expressing T cells and CD58 protein overexpressing Caco-2 cells", "conditions": "read-out: IC50 in cell adhesion assay, Jurkat/T cells and epithelial cells such as Caco-2 and OVCAR-3, ref A. Gokhale et al., 2011, 2013, A. S. Gokhale et al., 2015; cited from earlier work"}, "Thermal stability": {"assay": "Thermal stability", "assay_type": "physicochemical", "how_it_was_run": "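CD spectra of the peptide in water were recorded from 25 to 85 °C in 5 °C steps, 4 scans per temperature, 185–320 nm. Samples from 25, 55 and 85 °C were checked by mass spectrometry. Separately, peptide was incubated 30 min at 25, 55 or 85 °C, then run on C-18 HPLC and reported as relative peak area from triplicate experiments.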"}, "[3]": {"assay": "Chemical stability in buffers of different pH", "assay_type": "physicochemical", "conditions": "pH 1.5, 7.4 and 9.6 buffers, 30 days, HPLC, zero time peak area = 100%"}, "[4]": {"test_system": "T cell proliferation of lymph node cells from peptide-immunized DQ8 mice", "assay": "Immunogenicity studies", "assay_type": "in vivo", "conditions": "LNC T-cell proliferation 10 days after immunization", "how_it_was_run": "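HLA-DQ8 mice were immunized with 200 μL of test peptide at 50 μg/mL. Ten days later, lymph nodes were harvested and made into single-cell suspensions. The lymph node cells were challenged in vitro with a range of peptide concentrations to measure T-cell proliferation. ConA (1 μg/mL) served as positive control. Results are stimulation index versus peptide concentration; an index above 2 counted as positive.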"}, "[5]": {"target": "T1, adhesion between Jurkat cells (CD2) and OVCAR-3 cells (CD58) (Homo sapiens, UniProt P19256)", "T1 sequence (P19256 29-250)": "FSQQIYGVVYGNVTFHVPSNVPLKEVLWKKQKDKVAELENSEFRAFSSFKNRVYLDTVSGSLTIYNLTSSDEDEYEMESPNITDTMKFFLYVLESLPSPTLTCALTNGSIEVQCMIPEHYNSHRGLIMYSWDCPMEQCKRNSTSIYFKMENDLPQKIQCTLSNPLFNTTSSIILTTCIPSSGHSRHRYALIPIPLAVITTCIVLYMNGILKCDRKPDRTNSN", "T1 sequence (P06729 25-351 partner)": "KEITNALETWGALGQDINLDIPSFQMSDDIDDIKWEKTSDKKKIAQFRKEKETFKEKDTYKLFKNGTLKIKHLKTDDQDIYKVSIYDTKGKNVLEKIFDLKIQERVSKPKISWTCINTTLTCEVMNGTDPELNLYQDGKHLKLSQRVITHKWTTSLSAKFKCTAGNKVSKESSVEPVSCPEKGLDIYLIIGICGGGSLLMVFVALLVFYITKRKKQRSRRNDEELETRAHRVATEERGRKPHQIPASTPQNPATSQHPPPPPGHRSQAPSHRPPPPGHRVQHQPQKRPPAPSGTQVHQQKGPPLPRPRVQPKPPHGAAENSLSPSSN", "conditions": "read-out: IC50, Jurkat cell-OVCAR-3 cell adhesion assay"}, "[6]": {"target": "T2, adhesion between Jurkat cells (CD2 protein) and HFLS-RA cells (CD58 protein) (Homo sapiens, UniProt P19256)", "T2 sequence (P19256 29-250)": "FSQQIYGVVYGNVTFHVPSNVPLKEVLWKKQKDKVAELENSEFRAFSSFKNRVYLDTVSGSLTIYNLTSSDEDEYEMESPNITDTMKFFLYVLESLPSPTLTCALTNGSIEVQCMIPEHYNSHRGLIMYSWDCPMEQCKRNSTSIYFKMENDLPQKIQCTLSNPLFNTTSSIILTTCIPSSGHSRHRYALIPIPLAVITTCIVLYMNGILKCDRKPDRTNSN", "T2 sequence (P06729 25-351 partner)": "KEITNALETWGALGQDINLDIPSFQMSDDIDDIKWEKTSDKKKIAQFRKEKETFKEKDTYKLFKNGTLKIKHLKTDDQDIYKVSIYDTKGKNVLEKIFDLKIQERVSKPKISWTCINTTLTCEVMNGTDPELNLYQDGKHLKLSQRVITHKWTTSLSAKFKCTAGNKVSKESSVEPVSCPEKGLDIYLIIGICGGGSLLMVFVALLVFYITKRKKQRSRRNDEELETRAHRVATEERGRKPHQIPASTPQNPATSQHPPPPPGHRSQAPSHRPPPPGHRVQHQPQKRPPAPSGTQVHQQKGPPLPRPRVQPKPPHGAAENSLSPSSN", "conditions": "read-out: IC50, Jurkat cell - HFLS-RA cell adhesion assay"}, "CD58 adhesion domain": {"target": "T3, CD58 adhesion domain (Homo sapiens, UniProt P19256)", "T3 chain": "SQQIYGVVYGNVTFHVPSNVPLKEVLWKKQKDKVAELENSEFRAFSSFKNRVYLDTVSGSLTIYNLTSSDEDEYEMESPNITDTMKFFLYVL", "assay": "SPR"}},
  "note": "Bridge positions count the residues as written; N and C are the ends. Peptide text beside a SMILES is read from it.",
  "data": [
    {"molecule": "CC[C@H](C)[C@@H]1NC(=O)[C@H](CC(=O)O)NC(=O)[C@H](CC(=O)O)NC(=O)[C@@H]2CCCN2C(=O)[C@H]2CCCN2C(=O)[C@H](CC(=O)O)NC(=O)[C@H](Cc2ccc(O)cc2)NC(=O)[C@H]([C@@H](C)CC)NC(=O)[C@H](CO)NC(=O)[C@H](CCCCN)NC1=O", "note": "[Peptide 6]", "values": [
      {"measurement": "T cell immune response in cells derived from transgenic mice that develop arthritis", "setting": "[1]", "result": "suppress the T cell immune response"},
      {"measurement": "IC50", "setting": "[2]", "result": 6.9, "unit": "nM"}
    ]},
    {"molecule": "C[C@@H]1NC(=O)[C@@H]2CSSC[C@H](NC(=O)[C@H](CC(=O)O)NC(=O)[C@H](CC(=O)O)NC(=O)CNC(=O)[C@H](CC(=O)O)NC(=O)[C@H](Cc3ccc(O)cc3)NC1=O)C(=O)N[C@@H](CCCCN)C(=O)N[C@@H](CO)C(=O)N[C@@H](C)C(=O)N1CCC[C@H]1C(=O)N1CCC[C@H]1C(=O)N[C@@H](CO)C(=O)N2", "note": "[SFTI-a1] (cyclo(APPSCAYDGDDCKS); disulfide 5-12)", "values": [
      {"measurement": "Thermal stability: change of CD spectra with temperature", "setting": "Thermal stability; in water, 25 to 85 °C in 5 °C steps, CD", "result": "not significantly changed"},
      {"measurement": "Thermal stability: change in HPLC peak area", "setting": "Thermal stability; incubated at 55 and 85 °C for 30 min, HPLC C-18, triplicate experiments", "result": "no significant change in HPLC peak area"},
      {"measurement": "Thermal stability: mass spectrometric analysis", "setting": "Thermal stability; samples incubated at different temperatures (25, 55, 85 °C) in solution", "result": "no change in its mass"},
      {"measurement": "Chemical stability: degradation in buffers", "setting": "[3]", "result": "not degraded significantly"},
      {"measurement": "Immunogenicity", "setting": "[4]", "result": "not immunogenic"},
      {"measurement": "IC50", "setting": "[5]", "result": "23.3 ± 4.62", "unit": "nM"},
      {"measurement": "IC50", "setting": "[6]", "result": "37.2 ± 1.02", "unit": "nM"}
    ]},
    {"molecule": "cyclo(CKSAPPSCAYDGDD) (disulfide 1-8; SMILES C[C@@H]1NC(=O)[C@@H]2CSSC[C@H](NC(=O)[C@H](CC(=O)O)NC(=O)[C@H](CC(=O)O)NC(=O)CNC(=O)[C@H](CC(=O)O)NC(=O)[C@H](Cc3ccc(O)cc3)NC1=O)C(=O)N[C@@H](CCCCN)C(=O)N[C@@H](CO)C(=O)N[C@@H](C)C(=O)N1CCC[C@H]1C(=O)N1CCC[C@H]1C(=O)N[C@@H](CO)C(=O)N2)", "note": "[SFTI-a1]", "values": [
      {"measurement": "Kd", "setting": "CD58 adhesion domain", "result": 320, "unit": "nM"}
    ]}
  ]
}
